Most compounds without a hit are left out; they make up all but 2.1% or so of the library.
hiPSC survival: increases survival of single human iPS cells. hiPSC single-cell survival, ATPlite luminescence; 100% = ROCK inhibitor wells, 0% = DMSO. survival enhancement, % at 20 µM. 360,000 tested, 0.044% active. AID 602274; in the data active = survival enhancement above about 18%;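 note: cells exposed to compounds for 16 hours before the ATP read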
CRFR2-BP ag: agonists of human CRF-binding protein/CRF-R2 receptor complex; HEK293 CRF-R2/CRF-BP, calcium dye fluorescence (FLIPR); percent of saturating CRF peptide response; 350,000 tested, 0.46% active; activation, % at 13.2 µM;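 active = activation of at least 50%, plus an integration ratio under a set limit after plate pattern correction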;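 note: plate controls were neutral control wells without compound for no effect and CRF at EC100 for full effect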
CRFR2-BP antag: blocks CRF-induced signaling of the CRF-BP/CRF-R2 complex; HEK293 CRF-R2/CRF-BP, CRF-induced calcium fluorescence; inhibition, % at 11.8 µM; 350,000 tested, 0.59% active;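 active = inhibition of the ligand-induced calcium signal above about 50% at the single tested concentration, limit read from the data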
UCH37 inh: blocks the human deubiquitinase UCH37. Q9Y5K5. purified proteasome/UCH37, Ub-AMC cleavage fluorescence. inhibition, % (test concentration not listed). 330,000 tested, 0.33% active. AID 588478;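 active = mean inhibition over replicate wells above about 20%, limit read from the data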;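 note: 0% = compound-free wells with enzyme and 100% = wells lacking proteasome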
Target sequence (Q9Y5K5 whole entry, looked up): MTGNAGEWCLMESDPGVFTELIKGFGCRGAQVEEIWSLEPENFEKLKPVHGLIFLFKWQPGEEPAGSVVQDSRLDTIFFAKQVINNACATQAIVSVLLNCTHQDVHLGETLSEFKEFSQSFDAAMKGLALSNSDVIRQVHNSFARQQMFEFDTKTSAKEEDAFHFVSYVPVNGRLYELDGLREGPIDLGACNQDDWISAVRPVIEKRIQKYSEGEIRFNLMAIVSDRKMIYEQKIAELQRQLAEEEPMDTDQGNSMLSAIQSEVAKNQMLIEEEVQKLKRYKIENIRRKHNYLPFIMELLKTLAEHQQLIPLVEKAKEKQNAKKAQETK
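Assay system: Proteasome-bound UCH37. Buffer or medium: pH 7.4 Tris-HCl (50 mM) with ovalbumin, ATP-MgCl2, DTT. Incubation: 30 min preincubation with enzyme, 25 min cleavage at room temperature. Measured by: fluorescence, ex 355 nm, em 460 nm. Read-out basis: percent inhibition. Control set: wells without proteasome as full block, compound-free enzyme plus substrate as uninhibited.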
Cardio protect: protects H9c2 cardiomyocytes from peroxide injury | H2O2 injury protection, ATPLite, 2 h | protection from H2O2 cell death, % at 20 µM | 360,000 tested, 0.63% active | AID 588492;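 active = compounds giving at least 50% protection of heart cells from peroxide-induced death in the single-dose screen, raw or plate-pattern-corrected value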;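 note: 0% = DMSO wells with peroxide and 100% = DMSO wells without peroxide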
beta cell repl: induces beta-cell replication in MIN6 cells; MIN6 cells proliferation, ATPlite luminescence, 48 h; cells starved in 0.2% serum; 100% = growth in 10% serum; AID 2380; 330,000 tested, 0.29% active; proliferation, % at 10 µM;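 active = compounds whose signal lies at least 3.5 SD above the mean of all wells on their plate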;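 note: 0% = DMSO-treated cells in low-serum medium and 100% = 10% serum control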
* hit, by the source's call; / = no result shown.

SMILES	hiPSC survival	CRFR2-BP ag	CRFR2-BP antag	UCH37 inh	Cardio protect	beta cell repl
CC(=N/N=C1/NC(=O)CC(C(=O)O)S1)c1ccccc1 (stereo not drawn)	/	/	/	6.5	/	/
C[C@H](CO)N1C[C@H](C)[C@@H](CN(C)S(=O)(=O)c2ccc(F)cc2)Oc2ccc(NC(=O)Nc3ccccc3)cc2C1=O	0.5	-0.1	-0.6	1.1	18.3	-0.6
Oc1ccc(O)c(Cc2nc3ccccc3s2)c1	1.6	-0.5	53.2*	4.1	-8.1	-5.6
O=C1CSC(c2cn(-c3ccccc3)nc2-c2cc3ccccc3oc2=O)N1Cc1ccccc1 (stereo not drawn)	-1.4	0.4	10.8	-24.9	19.2	-1.8
COc1ccnc(CSC(N)=Nc2ccc(F)cc2)c1	-1.1	5.7	86.4*	6.6	-8.1	0.6
Cc1ccc(O)c(C=NNC(=O)Cc2ccc(Cl)cc2)c1	/	/	/	-0.4	/	/
COc1ccc(C=NNC(=O)Nc2nonc2N)cc1	/	/	/	4.4	/	/
C/C(=N\OC(=O)c1ccc(OC(C)C)cc1)c1ccc(C)c(C)c1	3.4	-1.7	72.7*	/	-19.0	-2.7
Clc1ccc(N=c2ssnc2Cl)cc1	0.9	66.8*	43.5	1.7	-28.2	-6.0
O=C1c2cccc3c(N4CCCCC4)ccc(c23)C(=O)N1CCO	5.0	118.2*	-153.9	6.7	-16.5	1.1
CC(C)Cn1c(N)c(C(=O)COC(=O)CCc2nc3ccccc3c(=O)[nH]2)c(=O)n(C)c1=O	-3.3	1.7	-4.8	0.5	54.1*	-0.7
O=C(O)c1cccc(-n2cccc2/C=C2/NC(=O)N(c3cccc(Cl)c3)C2=O)c1	0.1	-0.1	5.6	7.7	1.0	-1.2
O=C(OCCN1C(=O)c2cccc3c(N4CCOCC4)ccc(c23)C1=O)c1ccc(Cl)cc1Cl	0.0	176.0*	-161.3	-15.3	-4.8	/
O=C(N/N=C/c1ccccn1)c1cccc([N+](=O)[O-])c1	-0.4	-2.6	-2.5	/	60.6*	2.6
COCCOC(=O)c1[nH]c2c(c1C)C(=O)CC(c1cc(OC)ccc1OC)C2 (stereo not drawn)	-5.1	-2.1	-16.1	2.3	38.5	-2.2
O=S(=O)(c1ccc(Cl)cc1)N1CCCc2ccccc21	0.3	0.2	25.1	-0.4	-6.4	-2.0
COc1cc2ccccc2cc1C(=O)NNC(=O)c1ccccc1O	-0.4	/	/	/	51.6*	-5.0
NC(=O)c1ccccc1OCC(=O)Nc1cccnc1Cl	-0.1	-0.8	-1.6	0.1	52.6*	-1.1
CCOc1ccc(S(=O)(=O)Nc2nc3ccccc3nc2Nc2ccc(N3CCOCC3)cc2)cc1	1.1	77.3*	-25.9	5.6	-9.6	-4.1
O=C(N/N=C/c1c(O)ccc2ccccc12)c1ccc(CO)nc1	-0.4	29.6	-36.3	/	59.4*	-3.0
CC(C)(C)c1ccc(C(=O)NCc2ccc(Cl)cc2)cc1	-2.7	-0.7	-5.3	2.3	-3.4	-2.3
Cc1ccc(C(=O)NN=Cc2ccccn2)cn1	/	/	/	-0.8	/	/
O=c1[nH]c(CSc2nnc(-c3cccnc3)n2C2CCCCC2)nc2ccccc12	-1.3	0.0	-0.4	1.1	88.9*	-1.7
O=c1[nH]c(CN2CCN(c3ccc(F)cc3)CC2)nc2ccccc12	3.7	-1.5	-11.4	-0.2	12.8	-1.1
Cc1cccc(N2CCN(C(=O)CCc3nc4ccccc4c(=O)[nH]3)CC2)c1C	-2.0	-4.8	74.3*	-0.7	50.5*	-1.3
SMILES	hiPSC survival	CRFR2-BP ag	CRFR2-BP antag	UCH37 inh	Cardio protect	beta cell repl
O=C(N/N=C/c1c(O)n(Cc2ccccc2)c(=O)c2ccccc12)c1cccnc1	-0.1	64.4*	-49.6	-2.4	26.6	-4.1
Cc1cc(NS(=O)(=O)c2c(C(=O)N3CCOCC3)c(C)n(C)c2C)ccc1Br	1.1	-1.4	92.0*	-1.0	-0.7	-0.5
CCN(CC)C(=O)Cn1c(=O)c2ccccc2n2c(=S)sc(-c3cccc(C)c3)c12	0.6	55.3*	-122.9	10.2	-3.0	-0.1
COc1ccc(/C=C2\CCC(C3CCCC3)C2=O)cc1OC (stereo not drawn)	0.4	0.8	52.8*	0.7	-6.6	-0.3
Cc1ccc([C@@H]2C[C@H]3[C@@H](CN2S(=O)(=O)c2ccc(C)cc2)C(=O)C[C@@H](c2ccc(Cl)cc2)N3S(=O)(=O)c2ccc(C)cc2)cc1	-3.7	2.1	-18.1	/	6.0	/
CCc1cccc(NC(=S)N(CCCN2CCOCC2)C(C)c2cc3cccc(OC)c3o2)c1 (stereo not drawn)	0.3	-1.5	76.5*	7.2	7.9	-1.2
NC(=O)c1cccc(-c2coc3c(C(=O)NCCc4ccccc4)cccc23)c1	2.1	/	/	/	59.8*	/
O=C(N/N=C/c1ccccn1)c1cc([N+](=O)[O-])cc([N+](=O)[O-])c1	-1.3	-1.7	8.5	/	39.5	-3.3
O=c1cc(-c2ccccc2Cl)oc2c(NS(=O)(=O)c3cc(Cl)cc(Cl)c3O)ccc(O)c12	-1.4	81.2*	4.3	1.6	-27.1	-6.9
CCn1c(CCNC(=O)c2ccc(OC)cc2)nnc1SCc1ccc(Cl)c(Cl)c1	0.2	135.8*	-149.7	1.4	-10.8	/
CCCCCC(=O)Nc1ccc(C(=O)NN=Cc2ccc([N+](=O)[O-])cc2)cc1	/	/	/	-19.5	/	/
Cc1cc(C)nc(SCc2ccc(C(=O)NN=Cc3ccc(C(=O)O)cc3)cc2)n1	/	/	/	4.0	/	/
CC(C)CC1Nc2ncnc(N3CCN(c4ccccc4)CC3)c2N(Cc2ccc(Br)cc2)C1=O (stereo not drawn)	-1.9	0.1	-5.6	-1.3	-2.5	-5.6
O=C(CC(=O)NN=Cc1ccccc1[N+](=O)[O-])NCCc1ccccc1	/	/	/	5.5	/	/
Cc1ccc(NS(=O)(=O)c2c(C(=O)N3CCOCC3)c(C)n(C)c2C)cc1	0.8	0.2	-12.6	4.1	1.6	3.2
O=C(/C=C/c1ccc(N2CCC(c3ccccc3)=N2)cc1)c1ccccc1	/	311.4*	-284.3	8.2	/	-6.0
Cc1ccc(N(C)C(=O)CCS(=O)(=O)c2ccc3c(c2)oc(=O)n3C)cc1	-0.2	-0.7	14.9	1.7	0.8	-2.4
CC(=O)c1sc(NN=Cc2ccccc2O)nc1C	/	/	/	-2.9	/	/
CCCCCCCCCCCCCC(=O)NO	-1.0	-4.6	-22.3	/	78.1*	/
COc1ccc(NC(=O)CSc2nnc(N)s2)c([N+](=O)[O-])c1	-0.9	0.4	65.0*	-0.5	3.8	2.1
COC(=O)c1cnn(-c2ccccc2)c1C=NNC(=S)Nc1ccccc1	/	/	/	1.5	/	/
C(/C=C/c1ccccc1)=NN1CCN(c2ccccn2)CC1	/	/	/	4.8	/	/
CC(=O)N1CCN(c2ccccc2NC(=O)COc2cc(C)ccc2C(C)C)CC1	-2.3	1.9	-12.9	2.0	65.6*	-2.1
CCCN1/C(=C2/SC(=S)N(CC)C2=O)C=Cc2ccccc21	-2.5	-1.1	25.6	3.7	-2.2	2.1
COCc1cc(C)nc(OCC(=O)NN=Cc2ccc(-c3cc([N+](=O)[O-])ccc3Cl)o2)c1C#N	/	/	/	1.8	/	/
CCn1c(SCc2nc3ccccc3c(=O)[nH]2)nnc1-c1cccnc1	-0.6	-2.1	-4.2	-0.7	11.2	-1.6
